Source: ChEMBL document CHEMBL4184168, “Anticancer activities of emetine prodrugs that are proteolytically activated by the prostate specific antigen (PSA) and evaluation of in vivo toxicity of emetine derivatives” (Bioorg Med Chem, 2017)
Calls of active or inactive are those of the source. The calls are words filed in the database; no cut-off is given here. *1 amine or outer side, *2 acyl side, *3 side chain or, on linkers, in order; H or OH if unused. Where a SMILES comes first, the peptide text is derived from it. [ ]: non-standard residue; d: D form. The star is where a group is joined. Emetine(N2') = CC[C@H]1CN2CCc3cc(OC)c(OC)cc3[C@@H]2C[C@@H]1C[C@@H]1c2cc(OC)c(OC)cc2CCN1*; PABC = O=C(OCc1ccc(N[*:1])cc1)[*:2]

Key:
[1] = test system: PC-3; assay: Antiproliferative activity against human PC3 cells at 50 to 10000 nM after 3 days by MTT assay; type: functional, cell-based
Summary of the method: (§1)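 LNCaP seeded at 5 × 10^3 cells/well; PC3, CWR22Rv1 and MDA-MB-231 at 2.5 × 10^3. The first three were grown in RPMI and MDA-MB-231 in DMEM, each with 10% FBS. After 24 h attachment, cells got final 10, 50, 100, 1000 or 10,000 nM (0.1% DMSO) in eight replicates. Viable cells by MTT on day 0, 3 and 5, A570 corrected at 650 nm. Experiments run at least twice.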

[2] = target: T1, Prostate-specific antigen (Homo sapiens, UniProt P07288); assay: Prodrug activation assessed as human PSA-mediated 4-((S)-1-(L-Alanyl)pyrrolidine-2-carboxamido)benzyl (R)-1-(((2R,3R,11bS)-3-ethyl-9,10-dimethoxy-1,3,4,6,7,11b-hexahydro-2Hpyrido[2,1-a]isoquinolin-2-yl)methyl)-6,7-dimethoxy-3,4-dihydroisoquinoline-2(1H)-carboxylate formation measured over 24 hrs by LC-MS analysis
T1 sequence (P07288 whole entry): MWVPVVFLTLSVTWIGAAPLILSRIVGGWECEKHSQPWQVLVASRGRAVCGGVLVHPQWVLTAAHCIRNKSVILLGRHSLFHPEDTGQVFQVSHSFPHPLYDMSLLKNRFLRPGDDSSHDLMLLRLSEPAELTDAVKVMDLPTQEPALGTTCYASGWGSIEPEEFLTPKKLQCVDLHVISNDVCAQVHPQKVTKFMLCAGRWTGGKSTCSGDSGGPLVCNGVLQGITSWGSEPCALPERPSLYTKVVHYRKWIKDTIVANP
Summary of the method: (§2)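 10 mM DMSO stock diluted to 200 μM final in PSA buffer (50 mM Tris·HCl, 100 mM NaCl, pH 7.4) with purified PSA at 20 μg/mL final and 2% DMSO. Shaken at 37 °C. Aliquots taken at time points, quenched with cold acetonitrile, held on ice, centrifuged, then analysed by reversed-phase C18 HPLC (215/285 nm) and mass spectrometry.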

[3] = test system: LNCaP; assay: Potency index, ratio of emetine IC50 to compound IC50 for human LNCAP cells expressing PSA; type: functional
[4] = test system: Mus musculus; assay: Toxicity in Balb/C mouse assessed as convulsions at >25 mg/kg, iv; type: organism-based; details: in vivo
Summary of the method: (§3)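 Male Balb/c mice, eight weeks old, about 25 g. Single IV bolus of 200 μL, doses ranging from 8 to 100 mg/kg, in 1% DMSO/saline or 10% cremophor/saline; vehicle-only controls. Each dose tested in triplicate. Mice watched for convulsions, death and behaviour after injection to set the maximum tolerated dose.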

[5] = test system: MDA-MB-231; assay: Antiproliferative activity against human MDA-MB-231 cells at 50 to 10000 nM after 3 days by MTT assay; type: functional, cell-based; summary of the method: as §1
[6] = test system: Mus musculus; assay: Toxicity in Balb/C mouse assessed as death at >25 mg/kg, iv up to 1 min; type: organism-based; details: in vivo; summary of the method: as §3
[7] = Toxicity in iv dosed Balb/C mouse; type: organism-based; details: in vivo; summary of the method: as §3
[8] = test system: Mus musculus; assay: Toxicity in Balb/C mouse assessed as convulsion at >25 mg/kg, iv up to 1 min; type: organism-based; details: in vivo; summary of the method: as §3
[9] = test system: CWR22R; assay: Antiproliferative activity against human CWR22Rv1 cells expressing PSA after 3 days by MTT assay; type: functional, cell-based; details: for IC50: 22Rv1, 72 h; summary of the method: as §1
[10] = test system: Mus musculus; assay: Toxicity in Balb/C mouse assessed as convulsion at 16 mg/kg, iv up to 1 min; type: organism-based; details: in vivo; summary of the method: as §3
[11] = test system: Mus musculus; assay: Toxicity in Balb/C mouse assessed as death at 16 mg/kg, iv up to 1 min; type: organism-based; details: in vivo; summary of the method: as §3
[12] = test system: PC-3; assay: Antiproliferative activity against human PC3 cells after 3 days by MTT assay; type: functional, cell-based; details: for IC50: PC-3, 72 h; summary of the method: as §1
[13] = Prodrug activation assessed as emetine formation at […] in presence of 10% FBS after 5 days by HPLC-MS analysis; details: cattle, 120 h
Summary of the method: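 No enzyme added. 10 mM DMSO stock diluted to 200 μM final (2% DMSO) in PBS, 10% FBS in PBS, or conditioned RPMI (supernatant of LNCaP culture grown to about 95% confluency). Shaken at 37 °C, quenched with cold acetonitrile, centrifuged, supernatant analysed by reversed-phase C18 HPLC (215/285 nm) and ESI-MS.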

[14] = target: T1, Prostate-specific antigen; assay: Prodrug activation assessed as human PSA mediated 4-((S)-2-((S)-2-Amino-3-hydroxypropanamido)-4-methylpentanamido)benzyl(R)-1-(((2R,3R,11bS)-3-ethyl-9,10-dimethoxy-1,3,4,6,7,11b-hexahydro-2H-pyrido[2,1-a]isoquinolin-2-yl)methyl)-6,7-dimethoxy-3,4-dihydroisoquinoline-2(1H)-carboxylate formation by HPLC-MS analysis; details: TDE = time-dependent effect; summary of the method: as §2
[15] = test system: Mus musculus; assay: Toxicity in Balb/C mouse assessed as convulsion at >25 mg/kg, iv after 1 min; type: organism-based; details: in vivo; summary of the method: as §3
[16] = test system: LNCaP; assay: Antiproliferative activity against human LNCAP cells expressing PSA after 3 days by MTT assay; type: functional, cell-based; details: for IC50: 72 h; summary of the method: as §1
[17] = target: T1, Prostate-specific antigen; assay: Prodrug activation in human plasma assessed as human PSA mediated emetine formation at 200 uM after 48 hrs by HPLC-MS analysis
[18] = target: T1, Prostate-specific antigen; assay: Prodrug activation in human plasma assessed as human PSA mediated 4-((S)-2-((S)-2-Amino-3-hydroxypropanamido)-4-methylpentanamido)benzyl(R)-1-(((2R,3R,11bS)-3-ethyl-9,10-dimethoxy-1,3,4,6,7,11b-hexahydro-2H-pyrido[2,1-a]isoquinolin-2-yl)methyl)-6,7-dimethoxy-3,4-dihydroisoquinoline-2(1H)-carboxylate formation at 200 uM after 48 hrs by HPLC-MS analysis
[19] = test system: Mus musculus; assay: Toxicity in Balb/C mouse assessed as death at 33 mg/kg, iv measured at 1 min post dose; type: organism-based; details: in vivo; summary of the method: as §3
[20] = test system: Mus musculus; assay: Toxicity in Balb/C mouse assessed as convulsion at 33 mg/kg, iv measured at 1 min post dose; type: organism-based; details: in vivo; summary of the method: as §3
[21] = test system: Mus musculus; assay: Toxicity in Balb/C mouse assessed as mortality at >100 mg/kg, iv; type: organism-based; details: in vivo; summary of the method: as §3
[22] = test system: Mus musculus; assay: Toxicity in Balb/C mouse assessed as change in behavior at >100 mg/kg, iv; type: organism-based; details: in vivo; summary of the method: as §3
[23] = test system: Mus musculus; assay: Toxicity in Balb/C mouse at >100 mg/kg, iv; type: organism-based; details: in vivo; summary of the method: as §3
[24] = target: T2, Prostate-specific antigen (PSA) (Homo sapiens, UniProt P07288); assay: Stability in PBS buffer assessed as human PSA mediated compound metabolism by measuring parent compound remaining at […] after 72 hrs by HPLC-MS analysis; type: ADME; details: read-out: Stability
T2 sequence (P07288 whole entry): T1 sequence (P07288 whole entry)

[25] = Stability in PBS buffer assessed as parent compound remaining at […] after 72 hrs by HPLC-MS analysis; type: physicochemical; details: read-out: Stability
[26] = test system: Mus musculus; assay: Toxicity in Balb/C mouse at >50 mg/kg, iv; type: organism-based; details: in vivo; summary of the method: as §3
[27] = Stability assessed as parent compound remaining at […] in presence of 10% FBS after 72 hrs by HPLC-MS analysis; type: physicochemical; details: cattle, read-out: Stability
[28] = Stability in conditioned media assessed as parent compound remaining at […] after 72 hrs by HPLC-MS analysis; type: physicochemical; details: read-out: Stability

## CC[C@H]1CN2CCc3cc(OC)c(OC)cc3[C@@H]2C[C@@H]1C[C@@H]1c2cc(OC)c(OC)cc2CCN1C(=O)OCc1ccc(NC(=O)[C@@H]2CCCN2C(=O)[C@H](C)NC(=O)[C@H](CCC(N)=O)NC(=O)[C@H](CC(C)C)NC(=O)[C@H](CCCCN)NC(=O)[C@H](CO)NC(=O)[C@H](CO)NC(=O)[C@H](Cc2cnc[nH]2)NC(C)=O)cc1 (Ac-HSSKLQAP[PABC]-{Emetine(N2')})
[1]
  Activity: Active
[2]
  Drug metabolism: Metabolite_Notdetected
[3]
  Ratio IC50: 24
[4]
  Activity: Toxic
[5]
  Activity: Active

## CC[C@H]1CN2CCc3cc(OC)c(OC)cc3[C@@H]2C[C@@H]1C[C@@H]1c2cc(OC)c(OC)cc2CCN1C(=O)OCc1ccc(NC(=O)[C@@H]2CCCN2C(=O)[C@H](C)NC(=O)[C@@H]2CCCN2C(=O)CNC(=O)[C@H](C)NC(=O)[C@@H]2CCCN2C(=O)CNC(=O)[C@H](CO)NC(=O)[C@H](C)NC(C)=O)cc1 (Ac-ASGPAGPAP[PABC]-{Emetine(N2')})
[6]
  Activity: Toxic
[7]
  MTD: 25 mg/kg
[8]
  Activity: Toxic

## CC[C@H]1CN2CCc3cc(OC)c(OC)cc3[C@@H]2C[C@@H]1C[C@H]1NCCc2cc(OC)c(OC)cc21 [EMETINE]
[7]
  MTD: 8 mg/kg
[1]
  Activity: Active
[5]
  Activity: Active
[9]
  IC50: 30.8 nM
[10]
  Activity: Toxic
[11]
  Activity: Toxic

## CC[C@H]1CN2CCc3cc(OC)c(OC)cc3[C@@H]2C[C@@H]1C[C@@H]1c2cc(OC)c(OC)cc2CCN1C(=O)OCc1ccc(NC(=O)[C@H](CC(C)C)NC(=O)[C@H](CO)NC(=O)[C@H](CCC(N)=O)NC(=O)[C@H](CC(C)C)NC(=O)[C@H](CCCCN)NC(=O)[C@H](CO)NC(=O)[C@H](CO)NC(=O)[C@H](Cc2cnc[nH]2)NC(C)=O)cc1 (Ac-HSSKLQSL[PABC]-{Emetine(N2')})
[12]
  Activity: Dose-dependent effect
  IC50: 538 nM
[13]
  Drug metabolism: Metabolite_Notdetected
[7]
  MTD: 25 mg/kg
[14]
  Drug metabolism: Tde
[15]
  Activity: Toxic
[16]
  Activity: Dose-dependent effect
  IC50: 59 nM
[9]
  Activity: Dose-dependent effect
  IC50: 75.8 nM
[17]
  Drug metabolism: Metabolite_Notdetected
[18]
  Drug metabolism: Metabolite_Notdetected

## CC[C@H]1CN2CCc3cc(OC)c(OC)cc3[C@@H]2C[C@@H]1C[C@@H]1c2cc(OC)c(OC)cc2CCN1C(=O)OCc1ccc(NC(=O)[C@@H]2CCCN2C(=O)[C@H](C)NC(=O)[C@@H]2CCCN2C(=O)[C@H](C)NC(C)=O)cc1 (Ac-APAP[PABC]-{Emetine(N2')})
[19]
  Activity: Toxic
[20]
  Activity: Toxic

## CC[C@H]1CN2CCc3cc(OC)c(OC)cc3[C@@H]2C[C@@H]1C[C@@H]1c2cc(OC)c(OC)cc2CCN1C(=O)CCC(=O)O
[7]
  MTD: > 100 mg/kg
[21]
  Activity: Non-Toxic
[22]
  Activity: Non-Toxic

## CC[C@H]1CN2CCc3cc(OC)c(OC)cc3[C@@H]2C[C@@H]1C[C@@H]1c2cc(OC)c(OC)cc2CCN1C(=S)Nc1ccccc1
[7]
  MTD: > 100 mg/kg
[21]
  Activity: Non-Toxic
[23]
  Activity: Non-Toxic
[22]
  Activity: Non-Toxic

## CC[C@H]1CN2CCc3cc(OC)c(OC)cc3[C@@H]2C[C@@H]1C[C@@H]1c2cc(OC)c(OC)cc2CCN1C(=O)OCc1ccc(NC(=O)[C@H](CC(C)C)NC(=O)[C@@H](N)CO)cc1
[12]
  IC50: 100 nM
[24]
  remaining at 72 h: 100%
[7]
  MTD: 50 mg/kg
[25]
  remaining at 72 h: 100%
[16]
  IC50: 100 nM
[26]
  Activity: Toxic
[27]
  remaining at 72 h: 100%
[28]
  remaining at 72 h: 100%
